The values that follow come from the array DNA melting data of Ke et al. (doi:10.1101/2024.01.08.574731).

Series [1] is described as follows: melting temperature; fluorescence melt of hairpins on a sequencing array, two-state fit, raised by 9.35 °C to match UV melts. Particulars: sodium 0.088 M. In a few lines:
(§1)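 To match UV melts, fitted temperatures were raised by 9.35 °C. These fits were bootstrapped two-state models that gave melting temperature and folding enthalpy, combined by inverse variance over four replicates. The input was normalised Cy3 fluorescence of library hairpins with annealed Cy3 and quencher oligos on a sequenced MiSeq flow cell, imaged in 50 mM Na-HEPES pH 8.0, 25 mM NaCl in 2.5 °C steps up to 60 °C.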

Series [2] can be described thus: folding enthalpy; higher = less favourable; fluorescence melt of hairpins on a sequencing array, two-state fit. Conditions: sodium 0.088 M. In a few lines:
as §1

For the sequence GATCGTGGAGACGATC ((((((....)))))), in series [1], the Tm worked out at 57.8 °C. Moreover, in series [2], the folding enthalpy was -42.4 kcal/mol.

Regarding GATCGTGGCACGATC ((((((...)))))), the Tm in series [1] is 59.8 °C. Further, in series [2], the folding enthalpy was -45.8 kcal/mol.

As for GATCGTGGGAACGATC ((((((....)))))), the Tm in series [1] amounted to 61 °C. Moreover, in series [2], the folding enthalpy is -38.5 kcal/mol.

Regarding GATCGTGGGGACGATC ((((((....)))))), the Tm in series [1] was determined as 54.3 °C. Further, the folding enthalpy in series [2] was -36.2 kcal/mol.

For the sequence GATCGTGTCACGATC ((((((...)))))), the Tm in series [1] was 59.3 °C. Besides, the folding enthalpy in series [2] is -38.2 kcal/mol.

As for GATCGTGTCGACGATC ((((((....)))))), in series [1], the Tm came to 60.3 °C. The folding enthalpy in series [2] is -33.9 kcal/mol.

As to GATCGTGTTAACGATC ((((((....)))))), the Tm in series [1] stood at 66.9 °C. The folding enthalpy in series [2] was -36 kcal/mol.

Consider GATCGTGTTCACGATC ((((((....)))))), for which the Tm in series [1] is 58.8 °C. For the same sequence, the folding enthalpy in series [2] was -44.2 kcal/mol.

As to GATCGTTACCACGATC ((((((....)))))), in series [1], the Tm stood at 54.3 °C. Further, the folding enthalpy in series [2] is -45.6 kcal/mol.

GATCGTTAGACGATC ((((((...)))))): the Tm in series [1] came out at 52.9 °C. Besides, the folding enthalpy in series [2] was -34.8 kcal/mol.

In the case of GATCGTTATACGATC ((((((...)))))), in series [1], the Tm amounted to 57.9 °C. Moreover, the folding enthalpy in series [2] was -36.4 kcal/mol.

Consider GATCGTTCCACGATC ((((((...)))))), for which the Tm in series [1] is 59.6 °C. Besides, the folding enthalpy in series [2] is -40.1 kcal/mol.

In the case of GATCGTTCCTACGATC ((((((....)))))), the Tm in series [1] was determined as 56.7 °C. Further, the folding enthalpy in series [2] is -41.9 kcal/mol.

Regarding GATCGTTCTCACGATC ((((((....)))))), in series [1], the Tm came to 54.8 °C. For the same sequence, the folding enthalpy in series [2] was -40.8 kcal/mol.

Consider GATCGTTGATACGATC ((((((....)))))), for which the Tm in series [1] stood at 54.3 °C. In series [2], the folding enthalpy was -35.3 kcal/mol.

For GATCGTTGCTACGATC ((((((....)))))), the Tm in series [1] stood at 56.3 °C. In series [2], the folding enthalpy was -35.9 kcal/mol.

Consider GATCGTTGTTACGATC ((((((....)))))), for which the Tm in series [1] was 57.4 °C. Besides, the folding enthalpy in series [2] was -37.7 kcal/mol.

GATCGTTTCAACGATC ((((((....)))))): the Tm in series [1] was 59.7 °C. In series [2], the folding enthalpy is -42 kcal/mol.

In the case of GATCGTTTCGACGATC ((((((....)))))), in series [1], the Tm was 57.7 °C. The folding enthalpy in series [2] is -43.1 kcal/mol.

GATCGTTTCTACGATC ((((((....)))))): in series [1], the Tm came out at 55.8 °C. Further, the folding enthalpy in series [2] was -43 kcal/mol.

With GATCGTTTGCACGATC ((((((....)))))), the Tm in series [1] came to 54.7 °C. Besides, in series [2], the folding enthalpy is -27 kcal/mol.

For GATCGTTTTGACGATC ((((((....)))))), in series [1], the Tm was determined as 57.2 °C. In series [2], the folding enthalpy is -40.3 kcal/mol.

In the case of GATCTAAAAGTAGATC ((((((....)))))), in series [1], the Tm amounted to 29.6 °C. Further, the folding enthalpy in series [2] was -17.5 kcal/mol.

Take GATCTAAACCTAGATC ((((((....)))))): the Tm in series [1] was found to be 39.3 °C. Besides, the folding enthalpy in series [2] is -33.8 kcal/mol.

Take GATCTAAACTAGATC ((((((...)))))): in series [1], the Tm came out at 36.1 °C. For the same sequence, the folding enthalpy in series [2] was -23.9 kcal/mol.

On to GATCTAACAATAGATC ((((((....)))))), for which the Tm in series [1] turned out to be 33.9 °C. The folding enthalpy in series [2] is -17.6 kcal/mol.

For the sequence GATCTAACATTAGATC ((((((....)))))), the Tm in series [1] turned out to be 39.6 °C. The folding enthalpy in series [2] was -22.6 kcal/mol.

On to GATCTAACCATAGATC ((((((....)))))), for which the Tm in series [1] came out at 38.2 °C. Moreover, the folding enthalpy in series [2] was -31.7 kcal/mol.

On to GATCTAACCCTAGATC ((((((....)))))), for which, in series [1], the Tm came to 37.5 °C. Moreover, in series [2], the folding enthalpy was -31.1 kcal/mol.

In the case of GATCTAACGTAGATC ((((((...)))))), in series [1], the Tm worked out at 36.1 °C. Also, the folding enthalpy in series [2] was -24.5 kcal/mol.

Take GATCTAAGACTAGATC ((((((....)))))): the Tm in series [1] was determined as 34.3 °C. Also, the folding enthalpy in series [2] is -19.9 kcal/mol.

As to GATCTAAGATTAGATC ((((((....)))))), the Tm in series [1] worked out at 37.5 °C. Besides, the folding enthalpy in series [2] was -32.1 kcal/mol.
